The source of these data is ChEMBL document CHEMBL1140169, “Discovery of novel PPAR ligands by a virtual screening approach based on pharmacophore modeling, 3D shape, and electrostatic similarity screening” (J Med Chem, 2008).

Assay [1] has as its target T1, Peroxisome proliferator-activated receptor alpha (Homo sapiens) (UniProt Q07869).
T1 sequence (whole entry): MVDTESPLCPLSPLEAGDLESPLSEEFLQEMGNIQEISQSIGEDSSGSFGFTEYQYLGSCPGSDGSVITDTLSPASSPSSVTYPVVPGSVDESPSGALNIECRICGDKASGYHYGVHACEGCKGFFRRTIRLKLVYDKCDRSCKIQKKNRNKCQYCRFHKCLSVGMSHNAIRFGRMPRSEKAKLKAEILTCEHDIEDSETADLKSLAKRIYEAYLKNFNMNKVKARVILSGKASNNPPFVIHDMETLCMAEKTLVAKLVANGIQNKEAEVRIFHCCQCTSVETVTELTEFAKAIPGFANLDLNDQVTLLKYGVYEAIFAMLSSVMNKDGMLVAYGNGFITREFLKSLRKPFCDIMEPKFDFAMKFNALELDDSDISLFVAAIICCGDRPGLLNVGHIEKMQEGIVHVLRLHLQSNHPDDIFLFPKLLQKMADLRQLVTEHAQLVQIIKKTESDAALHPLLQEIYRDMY
Kind of assay: Activation of human PPARalpha ligand binding domain expressed in mouse Hepa 1-6 cells co-transfected with fused Gal4-DBD at 0.1 to 10 uM by luciferase reporter gene assay relative to control. The class given is cell-based. A digest of the protocol: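 Hepa 1-6 cells (MEM, 10% FCS, penicillin/streptomycin) transfected at 50–70% confluence using Metafectene with Gal4-hPPARα-LBD (0.001 µg plus 0.099 µg pBSK), 4xUAS-TK-Luc reporter and CMV-β-galactosidase. Six hours later, compound was added at 0.1, 1 and 10 µM. Lysis and luminometry after 18 h. Luciferase normalized to β-gal, expressed as fold induction over 0.1% DMSO vehicle. Triplicates, each measured in duplicate.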
In general terms: A reporter such as luciferase makes a cellular process visible.

In assay [2] the target is T1, Peroxisome proliferator-activated receptor alpha (Homo sapiens). Put plainly: Activation of human PPARalpha ligand binding domain expressed in mouse Hepa 1-6 cells co-transfected with fused Gal4-DBD at 10 uM after 18 hrs by luciferase reporter gene assay relative to GW-7647. It counts as cell-based. In a few lines:
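Gal4-hPPARα-LBD/UAS-luciferase transactivation in Hepa 1-6 cells (Metafectene transfection, β-gal normalization). Compound at 10 µM was added 6 h post-transfection and read 18 h later. Activity is given as percent of the response to 30 nM GW7647. Triplicates measured in duplicate.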

Assay [3] deals with T2, Peroxisome proliferator-activated receptor gamma (Homo sapiens, UniProt P37231).
T2 sequence (P37231 whole entry): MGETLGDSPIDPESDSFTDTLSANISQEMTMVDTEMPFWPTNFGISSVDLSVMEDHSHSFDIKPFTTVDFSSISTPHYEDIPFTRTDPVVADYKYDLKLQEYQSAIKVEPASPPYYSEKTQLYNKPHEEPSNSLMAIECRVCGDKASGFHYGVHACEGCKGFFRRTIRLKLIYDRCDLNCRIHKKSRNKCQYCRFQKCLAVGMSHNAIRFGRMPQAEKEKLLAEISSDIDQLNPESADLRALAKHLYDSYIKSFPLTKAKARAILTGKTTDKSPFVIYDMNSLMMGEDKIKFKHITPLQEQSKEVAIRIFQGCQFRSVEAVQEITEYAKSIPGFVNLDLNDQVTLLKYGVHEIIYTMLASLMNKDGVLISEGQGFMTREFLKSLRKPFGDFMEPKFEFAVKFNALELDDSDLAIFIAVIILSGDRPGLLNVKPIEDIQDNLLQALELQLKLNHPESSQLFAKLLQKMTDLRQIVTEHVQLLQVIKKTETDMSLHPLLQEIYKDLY

The target in assay [4] is T3, Peroxisome proliferator-activated receptor gamma (Homo sapiens) (UniProt P37231).
T3 sequence (whole entry): T2 sequence (P37231 whole entry)
Put plainly: Activation of human PPARgamma ligand binding domain expressed in MEF cells co-transfected with fused Gal4-DBD at 10 uM after 18 hrs by luciferase reporter gene assay relative to rosiglitazone. It counts as cell-based. A digest of the protocol:
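MEFs (DMEM, 10% calf serum) transfected with Gal4-hPPARγ-LBD, 4xUAS-TK-Luc and CMV-β-gal by Metafectene. Compound at 10 µM was added 6 h later and luciferase/β-gal read after 18 h. Activity is expressed as percent of the response to 1 µM rosiglitazone. Triplicates measured in duplicate.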

The target of assay [5] is T4, Peroxisome proliferator-activated receptor alpha (Homo sapiens, UniProt Q07869).
T4 sequence (Q07869 whole entry): T1 sequence (whole entry)
Kind of assay: Displacement of fluorescent pan PPAR agonist form GST-tagged human PPARalpha ligand binding domain by FRET assay. In a few lines: (§1)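 TR-FRET (LanthaScreen) competitive binding: purified GST-tagged PPAR LBD labelled with terbium anti-GST antibody, with a fluorescent pan-PPAR agonist tracer. Displacement was read as RFU over dose-response series in triplicate. IC50 came from a one-site sigmoidal fit. Reference ligands were GW7647 (PPARα) and L165041 (PPARδ).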

For assay [6], the target named is T5, Peroxisome proliferator-activated receptor delta (Homo sapiens, UniProt Q03181).
T5 sequence (Q03181 whole entry): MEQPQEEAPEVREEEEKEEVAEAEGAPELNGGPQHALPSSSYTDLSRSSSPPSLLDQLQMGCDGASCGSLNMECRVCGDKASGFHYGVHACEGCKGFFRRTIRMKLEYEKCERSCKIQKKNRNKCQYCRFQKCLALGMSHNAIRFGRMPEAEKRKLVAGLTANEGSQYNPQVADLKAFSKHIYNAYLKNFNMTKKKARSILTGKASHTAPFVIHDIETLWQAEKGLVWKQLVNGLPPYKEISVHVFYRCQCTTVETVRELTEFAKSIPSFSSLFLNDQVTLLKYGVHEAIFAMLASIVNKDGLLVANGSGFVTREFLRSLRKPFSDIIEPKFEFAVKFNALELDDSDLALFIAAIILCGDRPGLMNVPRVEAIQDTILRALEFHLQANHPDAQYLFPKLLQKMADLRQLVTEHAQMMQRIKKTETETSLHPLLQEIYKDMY
Kind of assay: Displacement of fluorescent pan PPAR agonist form GST-tagged human PPARdelta ligand binding domain by FRET assay. In a few lines: as §1

The target in assay [7] is T6, Peroxisome proliferator-activated receptor delta (Homo sapiens) (UniProt Q03181).
T6 sequence (whole entry): T5 sequence (Q03181 whole entry)
Put plainly: Antagonist activity at human PPARdelta ligand binding domain expressed in MEF cells co-transfected with Gal4-DBD assessed as reduction of L165041-induced transactivation response at 1 uM by luciferase reporter gene assay. It counts as cell-based. In a few lines: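 MEFs transfected with Gal4-hPPARδ-LBD, UAS-luciferase reporter and CMV-β-gal. Starting 6 h post-transfection, cells were co-treated with 1 µM L165041 and a range of compound doses. After 18 h, β-gal-normalized luciferase was compared with the L165041 response. Triplicates measured in duplicate.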

Active and inactive are the calls of the source. No cut-off for these calls is given here.

For the molecule `CCOC(=O)C[C@H](C)NC(=O)c1csc(C2CCN(C(=O)c3c(F)cccc3Cl)CC2)n1`, the outcome in assay [1] was Active. In addition, the Activity in assay [2] came to 20%; in assay [4], 15%. Besides, the 50% inhibitory concentration (IC50) (in general, the concentration needed to halve the response being measured) in assay [3] was found to be 44 µM.
For `CCn1c(SCC(=O)Nc2ccc(C(=O)O)cc2)nnc1-c1cc2cccc(OC)c2o1`, the result in assay [1] was Active. The concentration for half-maximal inhibition (IC50) in assay [5] amounted to 1 µM; in assay [6], 390 µM. The molecule also came in with an Activity in assay [2] of 15%.
As for `CCOC(=O)N1CCc2c(sc(NC(=O)Cc3ccc(OC)cc3)c2C(=O)Nc2ccc(C(=O)OC)cc2)C1`, in assay [1], the outcome was Active. The molecule also returned an IC50 in assay [5] of 1.5 µM. Also, the Activity in assay [2] is 40%.
`COC(=O)c1ccc(NC(=O)C[C@H]2C(=O)N(c3cccc(OC)c3)C(=O)N2Cc2ccc(OC)cc2)cc1`: the outcome in assay [1] and in assay [7] was Active. Also, the IC50 in assay [3] worked out at 13 µM; in assay [6] it was 7.2 µM. In assay [4], this molecule came in with an Activity of 20%.
For the molecule `O=C(O)c1ccc(COc2ccc3ccccc3c2/C=N/c2ccc(N3CCOCC3)cc2)cc1`, the outcome in assay [1] was Active. Moreover, the IC50 worked out at 43 µM in assay [5] and 34 µM in assay [6]. The Activity in assay [2] was 15%.
